The values that follow come from ChEMBL document CHEMBL1921724, “In search of a cytostatic agent derived from the alkaloid lycorine: synthesis and growth inhibitory properties of lycorine derivatives” (Bioorg Med Chem, 2011).

Experiment [1] deals with B16-F10. Description: Growth inhibition of pro-apoptotic stimuli-sensitive mouse B16F10 cells after 72 hrs by MTT assay. It is filed as functional. The conditions noted are these: B16-F10, 72 h. An outline of the steps:
(§1)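 Cells seeded at 10,000 to 40,000 cells/mL depending on cell type and allowed to attach for 24 h. They were then cultured 72 h with or without compound (untreated control). Living cells were measured by MTT reduction to formazan, read at 570 nm against a 630 nm reference. GI50 was derived from the growth levels.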
For orientation: Tetrazolium assays rely on reduction of a dye to a coloured formazan, in cell work by metabolically active cells.

Experiment [2] can be described thus: Growth inhibition of pro-apoptotic stimuli-resistant human U373 cells after 72 hrs by MTT assay. It is filed as functional, U-373MG ATCC. The settings on record: U373 MG. An outline of the steps: as §1
Experiment [3] concerns T98G. Description: Growth inhibition of pro-apoptotic stimuli-resistant human T98G cells after 72 hrs by MTT assay. It is filed as functional. The method in brief:
as §1

Experiment [4] has as its system SK-MEL-28. Description: Growth inhibition of pro-apoptotic stimuli-resistant human SK-MEL-28 cells after 72 hrs by MTT assay. It is filed as functional. The conditions noted are these: SK-MEL-28, 72 h. An outline of the steps:
as §1

For experiment [5], the system named is MCF7. Description: Growth inhibition of human MCF7 cells after 72 hrs by MTT assay. It is filed as functional. The settings on record: MCF7, 72 h.
Experiment [6] concerns A549. Description: Growth inhibition of pro-apoptotic stimuli-resistant human A549 cells after 72 hrs by MTT assay. It is filed as functional. The settings on record: A549, 72 h. An outline of the steps: as §1
Experiment [7] has as its system PC-3. Description: Growth inhibition of human PC3 cells after 72 hrs by MTT assay. It is filed as functional. The settings on record: PC-3, 72 h.
A short description of experiment [8]: Growth inhibition of pro-apoptotic stimuli-sensitive human Hs683 cells after 72 hrs by MTT assay. It is filed as functional. The settings on record: Hs 683, 72 h. An outline of the steps: as §1

As usually defined, the GI50 is the concentration at which growth is held to half of that of the control. A higher GI50 goes with less potent growth inhibition. Turning to `O[C@@H]1[C@@H](O)[C@H](O)[C@@]2(O)CCN3Cc4cc5c(cc4[C@H]1[C@H]32)OCO5`, the 50% growth inhibitory concentration (GI50) was 83 µM in experiment [1]; over 100 µM in experiment [2]; over 100 µM in experiment [3]; over 100 µM in experiment [4]; over 100 µM in experiment [5]; over 100 µM in experiment [6]. In addition, the GI50 in experiment [7] and in experiment [8] was over 100 µM each time.
Consider `O=c1c2cc3c(cc2c2cccc4c2n1CC4)OCO3`, for which the GI50 in experiment [1] was 8 µM; in experiment [2] it was 4 µM; in experiment [3] it was 24 µM; in experiment [4], 33 µM; in experiment [5], 16 µM; in experiment [6] it was 24 µM. Besides, the 50% growth inhibitory concentration (GI50) in experiment [7] was 38 µM; in experiment [8], 14 µM.
Turning to `O=C(O[C@H]1[C@H]2c3cc4c(cc3CN3CCC(=C[C@@H]1OC(=O)c1ccccc1)[C@H]23)OCO4)c1ccccc1`, the GI50 in experiment [1] is 24 µM; in experiment [2] it was 1 µM; in experiment [3], 54 µM; in experiment [4] it was 29 µM; in experiment [5] it was 20 µM; in experiment [6] it was 54 µM. For the same compound, the GI50 in experiment [7] came to 11 µM; in experiment [8], 10 µM.
For `O[C@H]1C=C2CCN3Cc4cc5c(cc4[C@H]([C@@H]1OCc1ccccc1)[C@@H]23)OCO5`, the GI50 was 57 µM in experiment [1]; 50 µM in experiment [2]; 34 µM in experiment [3]; over 100 µM in experiment [4]; 74 µM in experiment [5]; 67 µM in experiment [6]. For the same compound, the GI50 in experiment [7] was determined as 97 µM; in experiment [8], 80 µM.
Take `O[C@H]1[C@H]2c3cc4c(cc3CN3CCC(=C[C@@H]1O)[C@H]23)OCO4` [LYCORINE]: the GI50 in experiment [1] stood at 2 µM; in experiment [2], 3 µM; in experiment [3], 3 µM; in experiment [4] it was 4 µM; in experiment [5], 4 µM; in experiment [6], 0.9 µM. Moreover, the values for the GI50 in experiment [7] and in experiment [8] were 4 µM and 0.9 µM, respectively.
With `CC(=O)O[C@@H]1[C@@H](OC(C)=O)[C@H](OC(C)=O)[C@@]2(O)CCN3C(=O)c4cc5c(cc4[C@H]1[C@H]32)OCO5`, the GI50 in experiment [1], in experiment [2], in experiment [3], in experiment [4], in experiment [5] and in experiment [6] was over 100 µM in each case. The 50% growth inhibitory concentration (GI50) in experiment [7] and in experiment [8] was over 100 µM in each case.
Take `CC(C)(C)OC(=O)O[C@H]1[C@H]2c3cc4c(cc3CN3CCC(=C[C@@H]1OC(=O)OC(C)(C)C)[C@H]23)OCO4`: the GI50 worked out at 4 µM in experiment [1]; 4 µM in experiment [2]; 4 µM in experiment [3]; 20 µM in experiment [4]; 5 µM in experiment [5]; 3 µM in experiment [6]. Besides, the GI50 was found to be 22 µM in experiment [7] and 9 µM in experiment [8].
As for `O=C1c2cc3c(cc2[C@@H]2[C@H](O)[C@@H](O)C=C4CCN1[C@H]42)OCO3`, the GI50 in experiment [1], in experiment [2], in experiment [3], in experiment [4], in experiment [5] and in experiment [6] was over 100 µM each time. The GI50 in experiment [7] and in experiment [8] was over 100 µM throughout.
In the case of `CC(=O)O[C@H]1[C@H]2c3cc4c(cc3C(=O)N3CCC(=C[C@@H]1OC(C)=O)[C@H]23)OCO4`, the GI50 was 75 µM in experiment [1]; 39 µM in experiment [2]; 32 µM in experiment [3]; 99 µM in experiment [4]; over 100 µM in experiment [5]; 36 µM in experiment [6]. Further, the GI50 was over 100 µM in experiment [7] and 49 µM in experiment [8].
For the compound `CC(C)[Si](O[C@H]1C=C2CCN3Cc4cc5c(cc4[C@H]([C@@H]1O)[C@@H]23)OCO5)(C(C)C)C(C)C`, the GI50 in experiment [1] was 22 µM; in experiment [2], 13 µM; in experiment [3] it was 11 µM; in experiment [4], 26 µM; in experiment [5], 24 µM; in experiment [6], 15 µM. Further, the figures for the GI50 in experiment [7] and in experiment [8] were 18 µM and 22 µM, respectively.
Take `O=C1C=C2CCN3Cc4cc5c(cc4[C@H]([C@@H]1O)[C@@H]23)OCO5`: the GI50 in experiment [1] is 16 µM; in experiment [2], 45 µM; in experiment [3], 38 µM; in experiment [4], over 100 µM; in experiment [5], 35 µM; in experiment [6], 4 µM. In addition, the GI50 amounted to 92 µM in experiment [7] and 3 µM in experiment [8].
`CC(C)(C)C(=O)O[C@H]1C=C2CCN3Cc4cc5c(cc4[C@H]([C@@H]1O)[C@@H]23)OCO5`: the GI50 in experiment [1] worked out at 5 µM; in experiment [2], 9 µM; in experiment [3], 12 µM; in experiment [4], 10 µM; in experiment [5], 36 µM; in experiment [6], 7 µM. The GI50 was 12 µM in experiment [7] and 15 µM in experiment [8].
As to `O=C(O[C@H]1[C@H]2c3cc4c(cc3CN3CCC(=C[C@@H]1O)[C@H]23)OCO4)c1ccccc1`, the GI50 in experiment [1] is 8 µM; in experiment [2], 0.6 µM; in experiment [3], 32 µM; in experiment [4], 4 µM; in experiment [5] it was 5 µM; in experiment [6] it was 32 µM. For the same compound, the GI50 in experiment [7] worked out at 5 µM; in experiment [8] it was 4 µM.
In the case of `CC(=O)Oc1cc2ccn3c(=O)c4cc5c(cc4c(c1)c23)OCO5`, the concentration for 50% growth inhibition (GI50) is 5 µM in experiment [1]; 5 µM in experiment [2]; 18 µM in experiment [3]; 21 µM in experiment [4]; 7 µM in experiment [5]; 18 µM in experiment [6]. Further, the GI50 was determined as 21 µM in experiment [7] and 14 µM in experiment [8].
Turning to `CC(=O)O[C@H]1[C@H]2c3cc4c(cc3C(=S)N3CCC(=C[C@@H]1OC(C)=O)[C@H]23)OCO4`, the concentration for 50% growth inhibition (GI50) in experiment [1] was 30 µM; in experiment [2], 46 µM; in experiment [3], 57 µM; in experiment [4] it was 47 µM; in experiment [5], 35 µM; in experiment [6], 57 µM. The GI50 in experiment [7] is over 100 µM; in experiment [8], 52 µM.
In the case of `O=C1c2cc3c(cc2[C@@H]2[C@H](O)[C@@H](O)[C@H](O)[C@@]4(O)CCN1[C@@H]24)OCO3`, the 50% growth inhibitory concentration (GI50) is over 100 µM in experiment [1]; over 100 µM in experiment [2]; over 100 µM in experiment [3]; over 100 µM in experiment [4]; 96 µM in experiment [5]; over 100 µM in experiment [6]. For the same compound, the GI50 in experiment [7] and in experiment [8] was over 100 µM throughout.
For `CC(=O)O[C@@H]1[C@@H](OC(C)=O)[C@H](OC(C)=O)C2=CCN3C(=O)c4cc5c(cc4[C@H]1[C@@H]23)OCO5`, the GI50 is 83 µM in experiment [1]; over 100 µM in experiment [2]; over 100 µM in experiment [3]; over 100 µM in experiment [4]; over 100 µM in experiment [5]; over 100 µM in experiment [6]. Moreover, the GI50 in experiment [7] and in experiment [8] was over 100 µM each time.
